Source: PubChem BioAssay
Xi reactivation: activators of X-chromosome reactivation in mouse fibroblasts; XiGFP mouse fibroblasts, % GFP-positive cells imaging, 3 d; cells co-treated with 5-aza-dC sensitizer; scaled so ellipticine positive control = 100%; activation, % at 7.58 µM; actives 0.055% (n = 360,000); AID 743238;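 active = mean normalized replicate activation at least 10% and every replicate at or above 10%; inconclusive = only one of the two criteria met; inactive = mean below 10% and not all replicates reach 10%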;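 also: 0% = median of on-plate neutral control wells and 100% = ellipticine 6 µM median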
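System: 68-5-11 XiGFP fibroblast line | Buffer or medium: DMEM containing 5-aza-dC | Compound: Single point | Times: Compounds 3 days, fix/stain 15 min at room temperature | Benchmarks: Positive control ellipticine, 6 µM final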
FN deposit inh: fibronectin deposition inhibition; actives 0.086% (n = 350,000); inhibition, % at 12.6 µM; AH1F fibroblasts, Alexa488-fibronectin deposition fluorescence, overnight;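 active = mean inhibition across replicates of 30% or more, regardless of how many single replicates reach that level; inconclusive = mean under 30% yet at least half of replicates reach 30%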;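 also: positive control wells lacked labelled fibronectin entirely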
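Measured by – fluorescence 485/525 nm · System – AH1F fibroblast monolayer, labelled fibronectin deposition · Amount – 10000 cells per well · Buffer or medium – serum-reduced DMEM (2% serum) · Doses – single dose, pinned · Also added – fluorescent fibronectin at 24 nM final · Schedule – 1 h cell attachment, overnight exposure to compound and label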
DENV2 CPE: DENV2-induced cell death inhibition | DENV2-infected cells, cytopathic effect rescue, plate reader | CPE inhibition, % at 9.99 µM | actives 1.7% (n = 350,000) | AID 651640; in the data active = CPE inhibition above about 20%, passing the limit was not always enough; inconclusive = no clear call, values can overlap the other calls; tested in BHK-21 cells;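 also: 0% = median of neutral control wells and 100% = median of positive control wells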
CASP6 VEID inh: caspase-6 (human) enzyme inhibition. P55212. purified caspase-6, Z-VEID-R110 cleavage fluorescence. inhibition, % at 12.5 µM. actives 0.53% (n = 350,000);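 active = mean inhibition across replicates at least about 35%, with every replicate also reaching that limit, limit read from the data; inconclusive = only one of the two criteria met; inactive = neither criterion met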;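 also: 0% = median of neutral control wells and 100% = no fluorescence left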
Target sequence (P55212 24-179 limits assumed): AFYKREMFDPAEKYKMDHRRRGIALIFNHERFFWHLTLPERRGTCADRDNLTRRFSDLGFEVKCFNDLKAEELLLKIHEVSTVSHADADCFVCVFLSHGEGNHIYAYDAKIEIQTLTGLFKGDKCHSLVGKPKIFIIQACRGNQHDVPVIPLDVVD
Target sequence (P55212 194-293 limits assumed): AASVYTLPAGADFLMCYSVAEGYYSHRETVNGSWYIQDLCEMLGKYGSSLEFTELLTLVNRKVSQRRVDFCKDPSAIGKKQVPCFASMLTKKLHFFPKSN
CaV13 FRET inh: Primary screen for inhibitors of IQ motif and Ca2+-dependent inactivation inhibitor domain binding in CACNA1D, Förster resonance energy transfer in living cells, … | HEK cells, CFP/YFP FRET ICDI-IQ, plate reader, 10 min; percent FRET-ratio fall versus neutral wells | actives 0.098% (n = 340,000) | inhibition, % at 12.3 µM;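 active = mean replicate inhibition of at least 30% and at least 1% of replicates passing that level; inconclusive = only one of the two criteria is met; inactive = neither criterion is met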;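 also: 0% = median of the neutral control wells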
* = called active by the depositor; ? = inconclusive; nt = no result given. A selection: hits, their analogues and other compounds. The true share with any hit is near 2%.

SMILES | Xi reactivation | FN deposit inh | DENV2 CPE | CASP6 VEID inh | CaV13 FRET inh
C[C@H](CO)N1C[C@H](C)[C@@H](CN(C)Cc2ccc3c(c2)OCCN3C)OCc2ccccc2-c2c(n(C)c3ccccc23)C1=O | -1.2 | 3.9 | 37.3* | 2.6 | nt
C/C(=N\NC(=O)c1ccc(Cn2cc([N+](=O)[O-])cn2)o1)c1cccc(NC(=O)c2cccnc2)c1 | 0.2 | 31.2* | -1.3 | -3.4 | -2.8
O=C(Oc1ccccc1)c1cccc2cccc(C(=O)Oc3ccccc3)c12 | 5.0 | -13.2 | 7.7 | -0.1 | -5.0
C=CC[C@@H](CC(=O)N[C@@H](CO)Cc1ccccc1)C(=O)N[C@@H](COC(=O)[C@@H](CC=C)Cc1ccc(F)cc1)Cc1c[nH]c2ccccc12 | 0.3 | 3.0 | 72.8* | -0.5 | -6.4
CC(C)CNC(=O)c1cccc2c(-c3ccc(F)c(F)c3)coc12 | -0.1 | -6.4 | 0.2 | 54.7* | -11.0
CC(C)NC(=O)N(C)C[C@@H]1Oc2ccc(NS(=O)(=O)c3cccs3)cc2C(=O)N([C@H](C)CO)C[C@H]1C | -1.3 | nt | nt | nt | nt
CO[C@H]1CN(C)C(=O)c2cc(NC(=O)c3cnccn3)ccc2OC[C@@H](C)NC[C@@H]1C | -0.1 | -5.9 | 5.6 | 0.1 | nt
C[C@H](NC(=O)[C@@H]1[C@@H](CO)[C@@H]2Cn3c(cccc3=O)[C@@H]2N1Cc1cccnc1)c1ccccc1 | -0.1 | nt | 40.5* | -4.4 | nt
CCCC#Cc1ccc([C@@H]2[C@H]3CN(C(=O)NC4CCCC4)CC(=O)N3[C@H]2CO)cc1 | 0.1 | nt | 22.2* | -2.0 | nt
CN(C)CC(=O)N[C@@H]1CC[C@@H](CCn2cc(C3CC3)nn2)O[C@@H]1CO | 0.8 | -7.7 | 9.4 | 0.9 | nt
CC[C@H]1CC=CC[C@@H](C)Oc2ccccc2C(=O)N(C)[C@H](C(C)C)C(=O)N1 (mixture of isomers) | 0.1 | -8.8 | nt | nt | nt
O=C(NCCN1CCOCC1)c1ccc2c(c1)N(Cc1ccc(F)cc1)C(=O)CS2 | 0.0 | -3.0 | 63.6* | -0.8 | -6.3
COc1ccc(S(=O)(=O)N(C)C[C@H]2OCCCC[C@H](C)Oc3ccc(NC(=O)Nc4ccc(C(F)(F)F)cc4)cc3C(=O)N([C@@H](C)CO)C[C@H]2C)cc1 | -0.2 | -5.1 | 9.8 | -1.1 | nt
CO[C@H]1CN(C)C(=O)c2cc(NC(=O)CC(F)(F)F)ccc2OC[C@H](C)N(C(=O)C2CCOCC2)C[C@@H]1C | 0.0 | 2.6 | 26.8* | 2.3 | nt
C[C@@H]1CN([C@H](C)CO)C(=O)c2ccccc2-c2ccccc2CO[C@H]1CN(C)C(=O)c1cc(Cl)cc(Cl)c1 | 0.3 | -18.0 | 28.7* | 1.0 | nt
C[C@H]1CN([C@@H](C)CO)C(=O)c2cccc(NS(=O)(=O)c3ccccc3)c2O[C@@H]1CN(C)S(=O)(=O)c1cccs1 | -0.4 | nt | ? | 3.6 | nt
Nc1[nH]c(C(=O)c2ccccc2)c(-c2cc(F)ccc2Br)c1C(=O)NCCc1c[nH]c2ccccc12 | 0.8 | 5.8 | 28.8* | -1.8 | -15.9
COc1ccc(CCNC(=O)C2CCN(Cc3nc(-c4ccccc4F)oc3C)CC2)cc1OC | nt | 33.5* | nt | nt | -4.3
COc1ccc(C(CNC(=O)CCNC(=O)c2ccc(Br)cc2)N2CCOCC2)cc1 (stereo not drawn) | 0.0 | nt | 38.9* | 0.8 | -5.6
Cc1noc(C)c1NC(=O)N(C)C[C@H]1OCCCC[C@@H](C)Oc2ccc(NC(=O)Nc3cccc4ccccc34)cc2C(=O)N([C@@H](C)CO)C[C@H]1C | -0.6 | nt | -3.3 | nt | nt
Cc1nnc(N2C(=O)c3cccc4c([N+](=O)[O-])ccc(c34)C2=O)s1 | 27.0* | -9.0 | -3.9 | 0.7 | -19.5
C[C@@H]1CCCCO[C@H](CN(C)C(=O)Cc2ccccc2)[C@H](C)CN([C@@H](C)CO)C(=O)c2cc(NC(=O)CCCN(C)C)ccc2O1 | -1.3 | nt | 5.2 | -0.3 | nt
CCC(=O)N1C[C@@H]2[C@H](c3ccccc31)[C@H](CO)N2Cc1ccccc1Cl | 0.3 | nt | -6.9 | -1.1 | nt
O=C(CCCN1C(=O)/C(=C/c2ccco2)SC1=S)Nc1cccc(C(=O)O)c1 | -0.1 | 0.4 | 1.2 | 55.3* | -1.2
